Assays:
[1] = folding enthalpy; higher = less favourable; fluorescence melt of hairpins on a sequencing array, two-state fit; conditions: sodium 0.088 M
Method in brief: (§1)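 Bootstrapped two-state fits yielded melting temperature and folding enthalpy for library hairpins. Cy3 fluorescence, with annealed Cy3 and quencher oligos, was imaged on a sequenced MiSeq flow cell in 50 mM Na-HEPES pH 8.0, 25 mM NaCl in 2.5 °C steps up to 60 °C, and normalised to pre-quench Cy3 and to control constructs. Four replicates were combined by inverse variance, and fitted temperatures were raised by 9.35 °C to match UV melts.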

[2] = melting temperature; fluorescence melt of hairpins on a sequencing array, two-state fit, raised by 9.35 °C to match UV melts; conditions: sodium 0.088 M
Method in brief: as §1

| Sequence | folding enthalpy [1] | Tm [2] |
| --- | --- | --- |
| GCACCGCGAAAGCGCCGC ((..(((....)))..)) | -8.78 kcal/mol | 36.1 °C |
| GCGTGGCGAAAGCTATGC ((.(.((....)).).)) | -31.4 kcal/mol | 52.5 °C |
| GTCTTCCGAAAGGAGGAC (((.(((....))).))) | -38.2 kcal/mol | 54.5 °C |
| GTATGCACGAAAGTGTAC (((..(((....)))))) | -9.37 kcal/mol | 31.1 °C |
| GACAACGAAAGTTTTGTC ((((((....)))..))) | -24.7 kcal/mol | 31.8 °C |
| GGCGACGGAAACGTCACC ((.((((....)))).)) | -33.5 kcal/mol | 54.7 °C |
| GACAAAGGAAACTTCGTC (((.(((....))).))) | -17 kcal/mol | 26.7 °C |
| GCGCGTCGAAAGACTCGC (((.(((....))).))) | -38.7 kcal/mol | 58.4 °C |
| GATCTAGGTTAGATC ((((((...)))))) | -28.5 kcal/mol | 39.2 °C |
| GCGTGGGGAAACTCGCGC (((.(.(....).).))) | -35.6 kcal/mol | 54 °C |
| GATCAAACTTTGATC ((((((...)))))) | -31.6 kcal/mol | 41.9 °C |
| GTTTTACGAAAGTAAAC (((.(((....)))))) | -17.4 kcal/mol | 38.7 °C |
| GCTCAGCGAAAGCGCAGC (((..((....))..))) | -14.8 kcal/mol | 45.7 °C |
| GAATAGCCGAAAGGCTTC (((..(((....)))))) | -7.5 kcal/mol | 25.5 °C |
| GCCATCGAAAGATTCGGC ((((((....)))..))) | -21 kcal/mol | 36.9 °C |
| GGGTCTCCGAAAGGACCC (((..(((....)))))) | -26.5 kcal/mol | 51.4 °C |
| GACAAACCGAAAGGTGTC (((..(((....)))))) | -19.8 kcal/mol | 43.2 °C |
| GAGGACGAAAGTCCCCTC ((((((....)))..))) | -10.3 kcal/mol | 42.7 °C |
| GCTCGGCGAAAGCCTTGC ((..(((....)))..)) | -11.4 kcal/mol | 50.2 °C |
| GTTGTGGGAAACTACAAC (((((.(....).))))) | -36.1 kcal/mol | 46.3 °C |
| GCTGCTGGAAACAGTGGC ((..(((....)))..)) | -40.2 kcal/mol | 47.6 °C |
| GCATAGGCGAAAGCCTGC (((..(((....)))))) | -13.5 kcal/mol | 49 °C |
| GCGATGCGAAAGCCCCGC (((..((....))..))) | -20.5 kcal/mol | 43.9 °C |

| Sequence | folding enthalpy [1] | Tm [2] |
| --- | --- | --- |
| GATAGAGAAATCTATC ((((((....)))))) | -21.5 kcal/mol | 36.8 °C |
| GCCGGGGGAAACTCCGGC (((((.(....).))))) | -39.3 kcal/mol | 68.5 °C |
| GGTTGAGGAAACCCAACC (((((.(....).))))) | -39.4 kcal/mol | 45.2 °C |
| GACGACGAAAGTCAGGTC ((((((....)))..))) | -19.9 kcal/mol | 44.3 °C |
| GCGAACGCGAAAGCGCGC (((..(((....)))))) | -14.7 kcal/mol | 60.1 °C |
| GTTCCAGGAAACCGGAAC (((((.(....).))))) | -45.4 kcal/mol | 45.6 °C |
| GCCCGAGGAAACTCAGGC (((.(((....))).))) | -27.2 kcal/mol | 45.1 °C |
| GTATTTGGAAACAAGTAC (((.(((....))).))) | -20.6 kcal/mol | 35.7 °C |
| GCTCAGCGAAAGCAGCGC ((.(.((....)).).)) | -18 kcal/mol | 49.4 °C |
| CGCTGCCGGAAACGGGCG (((..(((....)))))) | -22.8 kcal/mol | 46.7 °C |
| GTAGACGAAAGTCTATAC ((((((....)))..))) | -12.2 kcal/mol | 42.6 °C |
| CGACGCGGAAACGCATCG (((.(((....))).))) | -28 kcal/mol | 49.1 °C |
| GGCACCCGAAAGGGAGCC (((.(((....))).))) | -32.6 kcal/mol | 68.6 °C |
| GCGAGTTTCGC ((((...)))) | -17.3 kcal/mol | 51 °C |
| GGGTCCCGAAAGGGCCCC (((.(((....))).))) | -17.9 kcal/mol | 67.2 °C |
| GATCGGCACCCGATC ((((((...)))))) | -35.9 kcal/mol | 55 °C |
| CGAATCGGAAACGAGTCG (((.(((....))).))) | -40.2 kcal/mol | 51.3 °C |
| CGGGCGGAAACGCGACCG ((((((....)))..))) | -30.5 kcal/mol | 57.8 °C |
| GAACGAGGAAACTCGTTC (((((((....))))))) | -41.2 kcal/mol | 63.8 °C |
| GCTGATCGAAAGATAAGC (((.(((....))).))) | -35.1 kcal/mol | 49.5 °C |
| GCACCGCGAAAGCGACGC ((..(((....)))..)) | -15.6 kcal/mol | 47.2 °C |
| GTACGAGGAAACTTGTGC (.((.((....)).)).) | -16.8 kcal/mol | 33 °C |
| GATGTAGGAAACTACACC (.(((((....))))).) | -17.8 kcal/mol | 31.8 °C |

| Sequence | folding enthalpy [1] | Tm [2] |
| --- | --- | --- |
| GTCTGCGAAAGCAACGAC ((((((....)))..))) | -13.1 kcal/mol | 44.9 °C |
| GATACCGAAAGGTGGATC ((((((....)))..))) | -13 kcal/mol | 30.2 °C |
| GCGTTGCGAAAGCCAGGC ((.(.((....)).).)) | -16.9 kcal/mol | 40.3 °C |
| GCCCGCGGAAACGCGGAC (.(((((....))))).) | -9.8 kcal/mol | 57 °C |
| GTGTGCGGAAACGCACGC (.(((((....))))).) | -16.4 kcal/mol | 66 °C |
| GGTAACGAAAGTTGTACC ((((((....)))..))) | -17.5 kcal/mol | 34.8 °C |
| GGGTGGCGAAAGCCTCCC (((.(((....))).))) | -28 kcal/mol | 66.2 °C |
| GGAATCGAAAGATTGTCC ((((((....)))..))) | -11.1 kcal/mol | 27.2 °C |
| GATCCCGGGCGGGATC ((((((....)))))) | -40.1 kcal/mol | 61.1 °C |
| GGCGACCCGAAAGGGGCC (((..(((....)))))) | -13.1 kcal/mol | 54.6 °C |
| GCTAATGGAAACATTAGC (((((((....))))))) | -45.4 kcal/mol | 56 °C |
| GTTGCTGGAAACAGCGAC ((.((((....)))).)) | -39.6 kcal/mol | 54.3 °C |
| GAAGTGCGAAAGCATTTC (((.(((....))).))) | -23.5 kcal/mol | 51 °C |
| GCCGAACCGAAAGGTGGC (((..(((....)))))) | -26.4 kcal/mol | 53.1 °C |
| GGTCCCGGAAACGGGATC (.(((((....))))).) | -24.2 kcal/mol | 57.1 °C |
| GGTTACGAAAGTAAGACC ((((((....)))..))) | -15 kcal/mol | 34.5 °C |
| GACTACGAAAGTACGGTC ((((((....)))..))) | -20.4 kcal/mol | 32 °C |
| GCTGAGGCGAAAGCCAGC (((..(((....)))))) | -22.3 kcal/mol | 52.8 °C |
| GGGTCCGAAAGGATACCC ((((((....)))..))) | -20.1 kcal/mol | 50 °C |
| GCCCCCCGAAAGGGTGGC (((.(((....))).))) | -33.1 kcal/mol | 64.2 °C |
| GCGTAGGAAACTACGC ((((((....)))))) | -31.2 kcal/mol | 67.1 °C |
| GATCTCCTGAGAGATC ((((((....)))))) | -39 kcal/mol | 53.2 °C |
| GTGGGTGGAAACATCCGC (.((.((....)).)).) | -26.3 kcal/mol | 44.2 °C |

| Sequence | folding enthalpy [1] | Tm [2] |
| --- | --- | --- |
| GTGGGTGAAAACCCAC ((((((....)))))) | -28.1 kcal/mol | 67.3 °C |
| GTGCAGACGAAAGTCCAC (((..(((....)))))) | -16.9 kcal/mol | 37.9 °C |
| GGCTGGGCGAAAGCCGCC (((..(((....)))))) | -19.6 kcal/mol | 58.4 °C |
| GCCCCTGGAAACAGAGGC (((.(((....))).))) | -27.7 kcal/mol | 46.3 °C |
| GGCCGAGGAAACTCGGTC (.(((((....))))).) | -31.4 kcal/mol | 64.4 °C |
| GATCTGCGAAAGCATATC (((.(((....))).))) | -20.7 kcal/mol | 41.1 °C |
| GGGGTCGAAAGACACCC ((((((....))).))) | -18.2 kcal/mol | 63.1 °C |
| GGCAACGAAAGTTATGCC ((((((....)))..))) | -24.2 kcal/mol | 46.3 °C |
| GCGCTGCGAAAGCAACGC (((.(((....))).))) | -49 kcal/mol | 61.5 °C |
| GATCGCTGTTGCGATC ((((((....)))))) | -28.7 kcal/mol | 67.8 °C |
| CGTCCGGAAACGGATACG ((((((....)))..))) | -18.1 kcal/mol | 40 °C |
| GAATACCGAAAGGTGTTC (((.(((....))).))) | -40.3 kcal/mol | 51.2 °C |
| GCCTAGGGAAACCCAGGC ((((.((....)).)))) | -31.6 kcal/mol | 50.6 °C |
| GGGAGTGGAAACACTTCC ((.((((....)))).)) | -36.2 kcal/mol | 50.5 °C |
| GATTGCGAAAGCACATC ((((((....))).))) | -19.3 kcal/mol | 40.1 °C |
| GTCCGGAAACGGAC (((((....))))) | -28.2 kcal/mol | 67.4 °C |
| GCGGCTTTCCGC ((((....)))) | -25 kcal/mol | 56.6 °C |
| GAAAGCGAAAGCTCGTTC ((((((....)))..))) | -9.57 kcal/mol | 25.9 °C |
| GCAATAGGAAACTATCGC ((.((((....)))).)) | -18.6 kcal/mol | 33.9 °C |
| GAAGGCGGAAACGCTTTC (((.(((....))).))) | -24.9 kcal/mol | 48.2 °C |
| GGTGGGGGAAACCTCACC ((((.((....)).)))) | -39.5 kcal/mol | 53.5 °C |
| GTTAACACGAAAGTGAAC (((..(((....)))))) | -9.64 kcal/mol | 25.3 °C |
